Measurements taken from the EternaBench riboswitch data.

Tests used:
[1] = test system: MS2 coat protein; test: apparent Kd, MS2 coat protein; higher = weaker binding; RNA-MaP array; theophylline 2 mM where present
Outline: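 Designs were transcribed by stalled E. coli RNA polymerase on Illumina sequencing-chip clusters. They were titrated with SNAP-549-labelled MS2 coat protein from 0.7 or 1.5 nM, doubling to 3 µM, without and then with constant ligand. Buffer: 100 mM Tris-HCl pH 7.5, 80 mM KCl, 4 mM MgCl2, BSA, DTT, yeast tRNA, Tween-20. Green signal was normalised to red-channel RNA signal and control-cluster median Fmax. Apparent Kd is the median of filtered per-cluster binding-curve fits.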

[2] = test system: MS2 coat protein; test: apparent Kd, MS2 coat protein; higher = weaker binding; RNA-MaP array
Outline: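 Apparent Kd values come from the median of binding-curve fits to single clusters. To obtain them, designed RNAs transcribed on an Illumina sequencing chip from sequenced DNA templates were incubated at room temperature with fluorescently labeled MS2 coat protein at 1.5 nM to 3 μM, with or without input ligand, for 0.8–1.5 h at the lowest and 10–20 min at the highest concentrations. Designs measured on fewer than 10 clusters were excluded.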

[3] = designed as: OFF switch for theophylline, no ligand
[4] = ligand present: theophylline, designed as: OFF switch for theophylline
[5] = designed as: ON switch for theophylline, no ligand
[6] = ligand present: theophylline, designed as: ON switch for theophylline
[7] = designed as: OFF switch for flavin mononucleotide, no ligand
[8] = ligand present: flavin mononucleotide, designed as: OFF switch for flavin mononucleotide
[9] = designed as: ON switch for flavin mononucleotide, no ligand
[10] = ligand present: flavin mononucleotide, designed as: ON switch for flavin mononucleotide
[11] = designed as: OFF switch for tryptophan, no ligand
[12] = designed as: ON switch for tryptophan, no ligand
[13] = ligand present: tryptophan, designed as: ON switch for tryptophan

AAACGUUGCUGCGAUACCAGACAUGAGGAUCACCCAUGUACCAAGGUACGAAUAUAACAUGUCCCUUGGCAGCGCAGCAACGAAA
apparent Kd [1, 3]: 12.6 nM
apparent Kd [1, 4]: 279 nM

AAAUAAAUAACUGAUACCAGUCGGACAACAUGAGGAUCACCCAUGUUCACCCAUGUUGAGGACCCUUGGCAGCAGAAAUAUAAAA
apparent Kd [1, 3]: 92.3 nM
apparent Kd [1, 4]: 185 nM

AAUAACAUGAGGAUCACCCAUGUAAAAGAUACCAGAUGCAUGAUGAUCCCUUGGCAGCUUAAAACGCGAUUGGAAACAAUCGCGA
apparent Kd [1, 5]: 31.2 nM
apparent Kd [1, 6]: 126 nM

AAUCUGUCGGGUGAUACCAGCCUCGGCGCAUCUCACGCUGAACAUGAGGAUCACCCAUGUGGCCCUUGGCAGCACAUGACAAAUC
apparent Kd [1, 5]: 572 nM
apparent Kd [1, 6]: 55.1 nM

ACACGAGGAUCACCCGUGUCAUGUGGUGAUACCAGUUUACAUGAGAACCCUUGGCAGCAUAACAACAUGAGGAUCACCCAUGUCA
apparent Kd [1, 5]: 32.3 nM
apparent Kd [1, 6]: 41.7 nM

ACAUGAGGAUCACCCAUGUCACGGCACGAUACCAGCUGAUCCGGUGGCCCUUGGCAGCGUGACGUUUGGUCCCGCGGAUGACACG
apparent Kd [1, 5]: 134 nM
apparent Kd [1, 6]: 43 nM

ACAUGAGGAUCACCCAUGUGCCGUCUUGAUACCAGACGCGAAGUAGUCCCUUGGCAGCAAAUACGUGAGGGUCGCGCAUGUGUAA
apparent Kd [1, 3]: 24.1 nM
apparent Kd [1, 4]: 34.7 nM

ACAUGAGGAUCACCCAUGUUCCUCAUUGAUACCAGUGAAUUUAGACGCCCUUGGCAGCGAGUUUUUUUAUAAGAUUUUUUUUUUU
apparent Kd [1, 3]: 626 nM
apparent Kd [1, 4]: 1320 nM

ACAUGAGGAUCACCCAUGUUCCUCGCCGAUACCAGUGAAGAAGUACGCCCUUGGCAGCGGAAAGAGUAUUUUGGAGAUGAGGUAC
apparent Kd [1, 3]: 80 nM
apparent Kd [1, 4]: 88.8 nM

ACCUCACUCUCUGAUACCAGCUAAUAACAUGAGGAUCACCCAUGUCAGACUUGUAUUGAUAGCCCUUGGCAGCAGAGGUAACUGC
apparent Kd [1, 3]: 9.39 nM
apparent Kd [1, 4]: 11.3 nM

ACGACAUGAGGAUCACCCAUGUAAGGUGAUACCAGACGAAGUAAUGUCCCUUGGCAGCACACGCAUAGUUGCGAUUAUUGUACGA
apparent Kd [1, 5]: 533 nM
apparent Kd [1, 6]: 137 nM

ACGAUGCGACAUGAGGAUCACCCAUGUGAUACCAGCCUGGAAACAGGCCCUUGGCAGCACAAAUACUCCAGAAACGCAUCGAAUA
apparent Kd [1, 3]: 267 nM
apparent Kd [1, 4]: 439 nM

AGAAUAACACAUGAGGAUCACCCAUGUGAUACCAGCUAGGAAACUAGCCCUUGGCAGCACAUAAGGUGAUCCAGCUGCCAAGAAU
apparent Kd [1, 3]: 137 nM
apparent Kd [1, 4]: 74.9 nM

GUAUGCCACAGGGACAUGAGGAUCACCCAUGUAAAUACGGAUAGAAGGCGACGAGCGUAGCUCUUCGAGGAUAUAUGCUUUUUG
apparent Kd [2, 7]: 31.5 nM
apparent Kd [2, 8]: 34.2 nM

GUAUUACAUGAGGAUCACCCAUGUGCGCCGCGUCAAGGAUAUGUAUCGUACGUGUAGUAAACAGAAGGUGACGGAU
apparent Kd [2, 9]: 170 nM
apparent Kd [2, 10]: 71.2 nM

GUCAUGUCAGGAUAUCGUUCGGAGUGCGAUUCCCUCUGCCGCGAGAAGGGACAUGAGGAUCACCCAUGUUCGAA
apparent Kd [2, 7]: 16.8 nM
apparent Kd [2, 8]: 43.7 nM

GUCUCAGACCGAGAUACCAGCUGGGUUUCCCACAUGAGGAUCACCCAUGUAUUCAGAUUAAGCCCUUGGCAGCUCAUCUAGGUCC
apparent Kd [2, 5]: 15.8 nM
apparent Kd [2, 6]: 20.9 nM

GUGUCGCGUACAGGAUAUGCUUAGGCGCUGCCCUCACAUGAGGAUCACCCAUGUAGUUUCCGCAGGCAGAAGGGUACUGACGUC
apparent Kd [2, 7]: 9.67 nM
apparent Kd [2, 8]: 16.2 nM

GUUUCACAUGAGGAUCACCCAUGUCAAUGCACUGUAGGAUAUGGUUGGUUUCCGCAGCGGCCAGAAGGACAAAUAU
apparent Kd [2, 9]: 51.2 nM
apparent Kd [2, 10]: 33.5 nM

UAAAACGGAUCAGGAUAUGUGAAACUGAGUGCGUGAACACUCGCCUACAUGAGGAUCACCCAUGUACAGAAGGGAACUACUACA
apparent Kd [2, 9]: 16.4 nM
apparent Kd [2, 10]: 13.9 nM

UAAUAGAUUACGGCCGCCACUGAAGUGGACUUUAUGAGCAGGAUUCACAUGAGGAUCACCCAUGUCAGGACCGGGUACGUCCAUA
apparent Kd [2, 11]: 39.2 nM
apparent Kd ([2]; ligand present: tryptophan, designed as: OFF switch for tryptophan): 45.4 nM

UACAUUCGUCAGGAUAUCCAUCAGCCAGGCCUCGGAGAAGGGACUACAUGAGGAUCACCCAUGUGUAACCUCGU
apparent Kd [2, 7]: 40.4 nM
apparent Kd [2, 8]: 88.8 nM

UACCAUAGACCAGUUAGCGACACAUGAGGAUCACCCAUGUAGAGAAGGUGCUCUAUCUUAAGACGCAAGGAUAUCUGCAUUAUA
apparent Kd [2, 7]: 20.3 nM
apparent Kd [2, 8]: 21.9 nM

UACCCUCGAGGAUAUUAGCUAGCGAACAUGAGGAUCACCCAUGUGCAUCUUCCCAGCCGUUAAGAAGGCGAUUACC
apparent Kd [2, 7]: 93.1 nM
apparent Kd [2, 8]: 79.2 nM

UACCGACAUGAGGAUCACCCAUGUACUGCGCUUGGAGGAUAUCGGCUUGAUUUUGCGCGUCGAGAAGGCCAACCUA
apparent Kd [2, 9]: 12.2 nM
apparent Kd [2, 10]: 10.2 nM

UACCGCUACAUAGGAUAUGGAGGAUGUAUGAAACACAUGAGGAUCACCCAUGUCAUCUGCACACGCCAGAAGGAUGGAAGAAAA
apparent Kd [2, 9]: 13.4 nM
apparent Kd [2, 10]: 7.13 nM

UACCGGGCGAUAGGAUAUAUCAGUUACUUCACAUGAGGAUCACCCAUGUUACCCGUGGAAAGUUGAUAGAAGGAUCCAGCUCCA
apparent Kd [2, 7]: 44.8 nM
apparent Kd [2, 8]: 41.2 nM

UAGGACAUCCAGAAGGUAACCCAAUGAUAUAACACAUGAGGAUCACCCAUGUUGAAUCAGAGACUUAAGGAUAUGGUUGAUCUU
apparent Kd [2, 9]: 23.1 nM
apparent Kd [2, 10]: 13.5 nM

UAGUAACAUGAGGAUCACCCAUGUCAGGAUAUGAGGUCUACGGCAUAAGCGAAUCGGGUCAGAAGGGACAUAAC
apparent Kd [2, 7]: 20.4 nM
apparent Kd [2, 8]: 16.9 nM

UAGUUGCAUACAUGAGGAUCACCCAUGUUUUAAUGGGUAACUAGAAGGUGUUGACGUUGGCUAAACAAGGAUAUAGUUCGUGCU
apparent Kd [2, 7]: 43.3 nM
apparent Kd [2, 8]: 46.5 nM

UAUAAACAGCCUGGUUACUCGUCGCGCUUGCGAGGACCGGUACGGCCGCCACUCGACCCAUCACAUGAGGAUCACCCAUGUCCCA
apparent Kd [2, 11]: 31.7 nM

UCGAGUACGGUGAGGAUAUCAUGAGGAUUACUACAAGAGAAGGCACAUGAGGAUCACCCAUGUGGCGACCAUUC
apparent Kd [2, 7]: 6.28 nM
apparent Kd [2, 8]: 6.32 nM

UCGCUGUAAGAGAAGGGCUCUGCAUGAGCACAUGAGGAUCACCCAUGUAAGAUCCUAAAGUACGAGCAGGAUAUCUCCGAGUGG
apparent Kd [2, 7]: 106 nM
apparent Kd [2, 8]: 77.3 nM

UCGUUGGCACAGAAGGGACUCUCGAAGCAUGUGUCAGGAUAUGUGCGCUACAUGAGGAUCACCCAUGUCAAGACCUGGUUAGCA
apparent Kd [2, 7]: 29.4 nM
apparent Kd [2, 8]: 18.8 nM

UCUCACAUGAGGAUCACCCAUGUGUGCGGUCGAGGACCGGUACGGCCGCCACUCGAAUCCUUCCGCGAGAAGAUUGUACGACGGC
apparent Kd [2, 12]: 76.2 nM
apparent Kd [2, 13]: 65.2 nM

UCUGGUAUGACGGCCGCCACUAGAUCGUGAGAAGCCUGCAUACAUGAGGAUCACCCAUGUCUCACUAGGACCGGGUCAUUCCAAU
apparent Kd [2, 12]: 66.1 nM
apparent Kd [2, 13]: 22.3 nM

UCUUUAAGCACAGGAUAUUGGUACAUGAGGAUCACCCAUGUGGAUCGUACUACCUCUCCACCGGACAAGAAGGGUGCGCCUACG
apparent Kd [2, 9]: 172 nM
apparent Kd [2, 10]: 125 nM

UGAUGAUGACAGGAUAUUAGCGUAAUGAAACUUUAAGAAGGGUCGACAUGAGGAUCACCCAUGUAUGAUCUCGA
apparent Kd [2, 7]: 5.5 nM
apparent Kd [2, 8]: 5.38 nM

UGCUUAAGACAGAAGGGCGUUCCGGAUGGUACCGCAGGAUAUGUCAACAUGAGGAUCACCCAUGUUACUAGCUAUGUUUCAAUU
apparent Kd [2, 9]: 9.97 nM
apparent Kd [2, 10]: 6.09 nM

UGGGAGUGAGGAUAUGUAUAUCUCAGGGCCGAGGAGAUGAAACAGAAGGCACAUGAGGAUCACCCAUGUUAUGA
apparent Kd [2, 7]: 25.3 nM
apparent Kd [2, 8]: 29.9 nM

UGUAACACAGGAUAUACAUAGGCCAGCCACUGACUCAGGUCACAUGAGGAUCACCCAUGUAGAAGGGUGCUGAA
apparent Kd [2, 7]: 116 nM
apparent Kd [2, 8]: 84.1 nM

UGUGCCUAGUAGAAGGCGCCGACUCGCUCACGGCGAGGAUAUACUACUCAGGGCACAUGAGGAUCACCCAUGUGUGAUUCGUAA
apparent Kd [2, 7]: 103 nM
apparent Kd [2, 8]: 23.1 nM

UUAAUCGUGCAUGAUACCAGUAUCCGUAGAUACAUGAGGAUCACCCAUGUCUGGUUGGAAUACCCUUGGCAGCAUGGGUUGAGGA
apparent Kd [2, 5]: 242 nM
apparent Kd [2, 6]: 249 nM

UUAGACCUGCGAGGAUAUUCCAGACUAACUGAGGAAGAAGGCGCUAGAACAUGAGGAUCACCCAUGUAACAGGGAACACUUCGU
apparent Kd [2, 7]: 9.82 nM
apparent Kd [2, 8]: 26.3 nM

UUAUACGCGAAAGGAUAUCUGAGAGUGGGAUCGUGGACAUGAGGAUCACCCAUGUGGAGAGAGGGAGAGAAGGUUCGGGUAUUC
apparent Kd [2, 7]: 31.7 nM
apparent Kd [2, 8]: 29.5 nM

UUCAUUCGAACCAAGGAUAUGUGAUAAGUUACAUGAGGAUCACCCAUGUAUCAGUACAUCAACAGACAGAAGGUGGUGCAUAGUCA
apparent Kd [2, 9]: 7.14 nM
apparent Kd [2, 10]: 6.57 nM

UUCCUCAGCAGGGUAACAUGAGGAUCACCCAUGUCGGAGAGCGAGGAUAUCUCGUGAAGCUCAUAAGAGAAGGCGCACAACUAG
apparent Kd [2, 7]: 18.2 nM
apparent Kd [2, 8]: 17.2 nM

UUCGGCCUUUAGAAGGAUUGUAUACAUGAGGAUCACCCAUGUUGGUGAUACAGAUAUAUUCGGCAAUAGGAUAUAAGCAGGUGA
apparent Kd [2, 7]: 826 nM
apparent Kd [2, 8]: 598 nM

UUGUAACAUGAGGAUCACCCAUGUAUGAACUAACAAGGAUAUGCGUGAGUCAGAUAAGACGCAGAAGGUGUCAGAU
apparent Kd [2, 9]: 10.3 nM
apparent Kd [2, 10]: 7.55 nM

UUGUGUACUCGAGGAUAUAAUGGACUACAUGAGGAUCACCCAUGUAUACGCCCACAGAGCGUCUUUUAGAAGGCGACGCAUCAU
apparent Kd [2, 9]: 8.4 nM
apparent Kd [2, 10]: 7.85 nM

UUUAUGUCAGGAUAUCCAACACUAUGGGAAAGUAAAUAUAGGGAGAAGGGACAUGAGGAUCACCCAUGUCAACA
apparent Kd [2, 7]: 8.12 nM
apparent Kd [2, 8]: 8.59 nM
